Active and inactive are the calls of the source. No cut-off for these calls is given here.
How the values were obtained:
Mus musculus [1] = test: Acute toxicity in BALB/c mouse assessed as effect on body weight at 300 mg/kg, po administered as single dose measured every day for 14 days; format: organism-based; details: in vivo, 336 h
Outline: (§1)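 Female BALB/c mice, 6-8 weeks old, 20-23 g, in groups of three. Single oral dose of 300 or 500 mg/kg; vehicle DMSO 100% given to controls. Mice watched for signs of toxicity for 4 h after dosing. Physical appearance, injury, pain and illness recorded daily for 14 days. Euthanasia in a CO2 chamber on day 14 or earlier if suffering.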

Mus musculus [2] = test: Acute toxicity in BALB/c mouse assessed as effect on blood urea nitrogen level at 300 to 500 mg/kg, po administered as single dose measured at day 14; format: organism-based; details: in vivo
Plasmodium yoelii [3] = test: Antiplasmodial activity against Plasmodium yoelii 17XNL sporozoites infected in BALB/c mouse assessed as incident of decrease in peripheral blood parasite levels at 100 mg/kg, po measured at day 1 by […] relative to control; format: functional; parameters: scale not given: the % may be the effect or the level left
Outline: (§2)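 BALB/c mice (6-8 weeks, 20-23 g), n=4 per hybrid group and n=5 per control. Dosed orally at 100 mg/kg (100 µL) on days -1, 0, +1 and +2. Vehicle was DMSO 100%; primaquine diphosphate given at 30 mg/kg daily. On day 0, 5 x 10^3 cryopreserved P. yoelii 17XNL sporozoites injected i.v. Parasitaemia read by Giemsa smear and SYBR Green flow cytometry. Groups compared by Kruskal-Wallis test.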

Mus musculus [4] = test: Acute toxicity in BALB/c mouse assessed as effect on feeding habbit at 300 mg/kg, po administered as single dose measured every day for 14 days; format: organism-based; details: in vivo, 336 h; outline: as §1
Mus musculus [5] = test: Acute toxicity in BALB/c mouse assessed as necrosis of kidney at 500 mg/kg, po administered as single dose measured at day 14 by haematoxylin and eosin staining based microscopic analysis; format: organism-based; details: in vivo
Outline: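 Female BALB/c mice, groups of three, single oral dose; vehicle DMSO 100% for controls. Mice euthanised with CO2 on day 14, or earlier if suffering. Gross necropsy performed. Spleen, liver and kidney fixed in formaldehyde 37%, stained with haematoxylin and eosin and examined by light microscopy.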

Plasmodium berghei = test: Antiplasmodial activity against GFP-expressing gametocytes of Plasmodium berghei sporozoites in Anopheles stephensi mosquitoes feeded on blood from infected Swiss mouse assessed as reduction in number of oocysts in mosquito midgut at 100 mg/kg, ip pretreated for 1.5 hrs followed by blood feeding of mosquito and measured at 8 days post mosquitoes infection by fluorescence microscopic method relative to control; format: functional; parameters: scale not given: the % may be the effect or the level left
Outline: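 Swiss mice (female, 6 weeks) infected i.p. with PbGFP-infected red cells (200 µL, 3000 parasites/µL). Gametocytes monitored 4 days by Giemsa smear and exflagellation. Hybrid given i.p. at 100 mg/kg in DMSO 1.5 h before A. stephensi fed 1 h on mice with 1% gametocytes. Controls were untreated and DMSO-treated mice. Thirty mosquitoes per group dissected after 8 days. Midgut oocysts counted by fluorescence microscopy against control mosquitoes taken as 100%.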

Mus musculus [6] = test: Acute toxicity in BALB/c mouse assessed as effect on creatinine level at 300 to 500 mg/kg, po administered as single dose measured at day 14; format: organism-based; details: in vivo
Mus musculus [7] = test: Acute toxicity in BALB/c mouse assessed as effect on total bilirubin level at 300 to 500 mg/kg, po administered as single dose measured at day 14; format: organism-based; details: in vivo
Plasmodium yoelii [8] = test: Antiplasmodial activity against Plasmodium yoelii 17XNL sporozoites infected in BALB/c mouse assessed as decrease in peripheral blood parasite levels at 100 mg/kg, po measured at day 5 by […]; format: functional, organism-based; outline: as §2
[9] = Genotoxicity in Salmonella typhimurium TA1535 harboring pSK1002 assessed as bacterial survival at 0.001 to 0.063 mg/ml after 4 hrs in presence of Sprague-Dawley rat liver S9 fraction by SOS/umu assay relative to control; format: toxicity, organism-based; details: salmonella enterica subsp. enterica serovar typhimurium; read-out: Survival
Outline: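 Log-phase S. typhimurium TA1535/pSK1002 (OD600 0.15–0.4) exposed for 4 h at 37°C with shaking, with 10% rat S9 mix or PBS. Eleven twofold dilutions tested from 1 mg/mL final; DMSO as solvent control. A600 read. Survival expressed as % of negative-control A600.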

Mus musculus [10] = test: Acute toxicity in BALB/c mouse assessed as behavioral changes at 300 mg/kg, po administered as single dose measured every day for 14 days; format: organism-based; details: in vivo, 336 h; outline: as §1
Mus musculus [11] = test: Acute toxicity in BALB/c mouse assessed as appearance of bright hair without erection at 300 to 500 mg/kg, po administered as single dose measured every day for 14 days; format: organism-based; details: in vivo, 336 h; outline: as §1
[12] = Selectivity index, ratio of CC50 for human primary hepatocytes to IC50 for GFP-expressing Plasmodium falciparum sporozoites; format: toxicity; details: read-out: Ratio CC50/IC50
Outline: (§3)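 Selectivity index = CC50 (matching cell) / IC50 (matching parasite). Cell–parasite pairs: HepG2-CD81 with P. yoelii, HepG2 with P. berghei, human hepatocytes with P. falciparum.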

Plasmodium yoelii [13] = test: Antiplasmodial activity against GFP-harboring Plasmodium yoelii sporozoites infected in human HepG2 cells expressing CD81 assessed as reduction in parasite growth treated every 24 hrs by DAPI staining-based fluorescence microscopic analysis; format: functional, organism-based; details: HepG2, 24 h
Outline: (§4)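 Collagen-coated wells seeded with HepG2 (P. berghei), HepG2-CD81 (P. yoelii) or primary human hepatocytes (P. falciparum). Sporozoites added: 5×10^3 to 1×10^4 per well to the cell lines, 2.5×10^4 per well to hepatocytes. Compounds given at infection: top 10 µg/mL plus seven serial dilutions, renewed at 3 h and then every 24 h. Cultures grown 40 h (cell lines) or 8 days (hepatocytes) at 37°C. Methanol-fixed, HSP70 immunolabelled, DAPI counterstained. IC50 from logistic regression; triplicate.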

Mus musculus [14] = test: Acute toxicity in BALB/c mouse assessed as appearance of normal coloured mucosa at 300 to 500 mg/kg, po administered as single dose measured every day for 14 days; format: organism-based; details: in vivo, 336 h; outline: as §1
Mus musculus [15] = test: Acute toxicity in BALB/c mouse assessed as mouse survival at 300 mg/kg, po administered as single dose measured every day for 14 days; format: organism-based; details: in vivo, 336 h; outline: as §1
Mus musculus [16] = test: Acute toxicity in BALB/c mouse assessed as appearance of clear and bright eyes at 300 to 500 mg/kg, po administered as single dose measured every day for 14 days; format: organism-based; details: in vivo, 336 h; outline: as §1
[17] = Selectivity index, ratio of CC50 for human HepG2 cells to IC50 for multidrug-resistant Plasmodium falciparum […]; format: toxicity; details: read-out: Ratio CC50/IC50
Outline: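 Selectivity index = HepG2 CC50 / FCR-3 IC50. CC50 from MTT assay after 48 h exposure, A550. IC50 from 48 h Hoechst 33342 flow-cytometry assay.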

Plasmodium yoelii [18] = test: Potency index, ratio of primaquine IC50 to compound IC50 for GFP-expressing Plasmodium yoelii sporozoites infected in human HepG2 cells expressing CD81; format: functional
Plasmodium falciparum = test: Antiplasmodial activity against GFP-harboring Plasmodium falciparum sporozoites infected in human primary hepatocytes assessed as reduction in parasite growth treated every 24 hrs by DAPI staining-based fluorescence microscopic analysis; format: functional, organism-based; outline: as §4
Plasmodium yoelii [19] = test: Antiplasmodial activity against Plasmodium yoelii 17XNL sporozoites infected in BALB/c mouse assessed as parasite burden at 100 mg/kg, po measured at day 4 by […] (reference value: 0.06%); format: functional; outline: as §2
[20] = Selectivity index, ratio of CC50 for human HepG2 cells to IC50 for GFP-expressing Plasmodium berghei sporozoites; format: toxicity; details: read-out: Ratio CC50/IC50; outline: as §3

COc1cc(NC(C)CCCNC(=O)c2c(C)[n+]([O-])c3ccccc3[n+]2[O-])c2ncccc2c1 (configuration not stated)
Activity (Mus musculus [1]): Non-Toxic | Activity (Mus musculus [2]): Non-Toxic | Activity (Plasmodium yoelii [3]): 25% | Activity (Mus musculus [4]): Non-Toxic | Activity (Mus musculus [5]): Non-Toxic | Activity (Plasmodium berghei): 92% | Activity (Mus musculus [6]): Non-Toxic | Activity (Mus musculus [7]): Non-Toxic | Activity (Plasmodium yoelii [8]): Active | viability at 4 h [9]: > 80% | Activity (Mus musculus [10]): Non-Toxic | Activity (Mus musculus [11]): Non-Toxic | selectivity ratio [12]: 39.5 | IC50 (Plasmodium yoelii [13]): 1.39 µM | Activity (Mus musculus [14]): Non-Toxic | Activity (Mus musculus [15]): Non-Toxic | Activity (Mus musculus [16]): Non-Toxic | selectivity ratio [17]: 0.58 | Ratio IC50 (Plasmodium yoelii [18]): 1.5 | IC50 (Plasmodium falciparum): 5.38 µM | Activity (Plasmodium yoelii [19]): 0% | selectivity ratio [20]: 7.59

Source: ChEMBL document CHEMBL4270646, “Novel antimalarial chloroquine- and primaquine-quinoxaline 1,4-di-N-oxide hybrids: Design, synthesis, Plasmodium life cycle stage profile, and preliminary toxicity studies” (Eur J Med Chem, 2018)
